Results taken from ChEMBL document CHEMBL1142272, “Fused bicyclic pyrrolizinones as new scaffolds for human NK1 antagonists” (Bioorg Med Chem, 2008).
The source made the active and inactive calls. No cut-off for these calls is given here.

Assays:
[1] = target: T1, Substance-P receptor (Homo sapiens, UniProt P25103); experiment: Displacement of [125I]L-703606 from human NK1 expressed in CHO cells at 0.1 uM; type: cell-based
[2] = target: T1, Substance-P receptor; experiment: Displacement of [125I]L-703606 from human NK1 expressed in CHO cells; type: cell-based
[3] = system: Meriones unguiculatus; experiment: Brain penetration in gerbils assessed as inhibition of GR-73632-induced foot tapping at 1 mg/kg, iv; type: functional
Summary of the method: (§1)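 Gerbils receive the test compound by iv injection. Hindlimb thumping (foot tapping) is then elicited by central administration of an NK1 agonist. Inhibition of the thumping is scored as % inhibition at 0 h after 1 mg/kg iv, or at 24 h after 3 mg/kg. Dose titrations at 0 and 24 h give an ID50.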

[4] = target: T1, Substance-P receptor; experiment: Displacement of [125I]L-703606 from human NK1 expressed in CHO cells in presence of 50% human serum; type: cell-based
[5] = system: Meriones unguiculatus; experiment: Brain penetration in gerbils assessed as inhibition of GR-73632-induced foot tapping at 3 mg/kg, iv after 24 hrs; type: functional; summary of the method: as §1
[6] = organism: Meriones unguiculatus; experiment: Brain penetration in gerbils assessed as inhibition of GR-73632-induced foot tapping; type: functional; settings: read-out: ID50 (the source's name); summary of the method: as §1
[7] = target: T1, Substance-P receptor; experiment: Displacement of [125I]L-703606 from human NK1 expressed in CHO cells in presence of 50% human serum at 0.1 uM; type: cell-based

T1 sequence (P25103 whole entry): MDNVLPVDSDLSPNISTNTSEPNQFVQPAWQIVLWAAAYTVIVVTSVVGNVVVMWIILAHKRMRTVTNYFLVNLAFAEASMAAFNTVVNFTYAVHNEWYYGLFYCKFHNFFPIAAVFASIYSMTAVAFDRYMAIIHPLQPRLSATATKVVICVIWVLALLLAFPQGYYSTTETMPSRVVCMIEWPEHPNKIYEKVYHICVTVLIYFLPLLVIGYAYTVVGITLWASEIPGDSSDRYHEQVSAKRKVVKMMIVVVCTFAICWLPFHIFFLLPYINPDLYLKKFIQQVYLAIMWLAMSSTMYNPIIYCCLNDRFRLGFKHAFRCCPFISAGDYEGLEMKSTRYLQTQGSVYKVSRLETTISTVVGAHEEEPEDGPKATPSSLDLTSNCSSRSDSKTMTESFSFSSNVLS

Compound	IC50 [2] [nM]	Activity [4]	further results
C[C@H](O[C@H]1[C@H](c2ccc(F)cc2)CN(C(=O)OC(C)(C)C)[C@H]1CO)c1cc(C(F)(F)F)cc(C(F)(F)F)c1			Activity [1]: 39%
C[C@H](O[C@H]1CN(C(=O)OC(C)(C)C)[C@@H](CO)[C@@H]1c1ccccc1)c1cc(C(F)(F)F)cc(C(F)(F)F)c1			Activity [1]: 26%
C[C@H](O[C@@H]1[C@@H](c2ccccc2)CN(C(=O)OC(C)(C)C)[C@H]1CO)c1cc(C(F)(F)F)cc(C(F)(F)F)c1			Activity [1]: 26%
C[C@H](O[C@@H]1[C@@H](c2ccc(F)cc2)CN(C(=O)OC(C)(C)C)[C@H]1CO)c1cc(C(F)(F)F)cc(C(F)(F)F)c1			Activity [1]: 41%
C[C@@H](O[C@@H]1[C@@H](c2ccccc2)CN2C(=O)OC[C@H]12)c1cc(C(F)(F)F)cc(C(F)(F)F)c1	1.5		Activity [3]: inactive; Activity [7]: 31%
C[C@H](O[C@H]1[C@H](c2ccccc2)CN(C(=O)OC(C)(C)C)[C@H]1CO)c1cc(C(F)(F)F)cc(C(F)(F)F)c1			Activity [1]: 13%
C[C@@H](O[C@@H]1[C@@H](c2ccccc2)CN(C(=O)OC(C)(C)C)[C@H]1CO)c1cc(C(F)(F)F)cc(C(F)(F)F)c1	3.6		
C[C@@H](O[C@H]1CN2C(=O)N(Cc3ccccc3)C[C@H]2[C@@H]1c1ccc(F)cc1)c1cc(C(F)(F)F)cc(C(F)(F)F)c1	2.7	inactive	Activity [3]: inactive
C[C@@H](O[C@H]1[C@H](c2ccc(F)cc2)CN(C(=O)OC(C)(C)C)[C@H]1CO)c1cc(C(F)(F)F)cc(C(F)(F)F)c1	4.4		
C[C@@H](O[C@H]1[C@H](c2ccccc2)CN(C(=O)OC(C)(C)C)[C@H]1CO)c1cc(C(F)(F)F)cc(C(F)(F)F)c1	7.8		
C[C@H](O[C@H]1CN(C(=O)OC(C)(C)C)[C@@H](CO)[C@@H]1c1ccc(F)cc1)c1cc(C(F)(F)F)cc(C(F)(F)F)c1			Activity [1]: 92%

More lines, main results first:

IC50 [2] [nM]	Activity [4]	Compound	further results
0.63		C[C@@H](O[C@H]1CN(C(=O)OC(C)(C)C)[C@@H](CO)[C@@H]1c1ccccc1)c1cc(C(F)(F)F)cc(C(F)(F)F)c1	
0.06	2.2 nM	C[C@@H](O[C@H]1CN2C(=O)CC[C@H]2[C@@H]1c1ccc(F)cc1)c1cc(C(F)(F)F)cc(C(F)(F)F)c1	inhibition in vivo at 1 mg/kg [3]: 100%; inhibition in vivo at 3 mg/kg [5]: 100%; ED50 [6]: 0.03 mg/kg
0.28		C[C@@H](O[C@H]1CN(C(=O)OC(C)(C)C)[C@@H](CO)[C@@H]1c1ccc(F)cc1)c1cc(C(F)(F)F)cc(C(F)(F)F)c1	inhibition in vivo at 1 mg/kg [3]: 16%; inhibition in vivo at 3 mg/kg [5]: 0%
0.06	2 nM	C[C@@H](O[C@H]1CN2C(=O)NC[C@H]2[C@@H]1c1ccc(F)cc1)c1cc(C(F)(F)F)cc(C(F)(F)F)c1	inhibition in vivo at 1 mg/kg [3]: 100%; inhibition in vivo at 3 mg/kg [5]: 8%
1.3		C[C@@H](O[C@@H]1[C@@H](c2ccccc2)CN2C(=O)OC[C@@H]12)c1cc(C(F)(F)F)cc(C(F)(F)F)c1	Activity [3]: inactive; Activity [7]: 25%
0.27	37 nM	C[C@@H](O[C@H]1CN2C(=O)OC[C@@H]2[C@@H]1c1ccccc1)c1cc(C(F)(F)F)cc(C(F)(F)F)c1	inhibition in vivo at 1 mg/kg [3]: 2.5%
0.88	32 nM	C[C@@H](O[C@H]1CN2C(=O)N(C)C[C@H]2[C@@H]1c1ccc(F)cc1)c1cc(C(F)(F)F)cc(C(F)(F)F)c1	Activity [3]: inactive
0.14	37 nM	C[C@@H](O[C@H]1CN2C(=O)OC[C@@H]2[C@@H]1c1ccc(F)cc1)c1cc(C(F)(F)F)cc(C(F)(F)F)c1	inhibition in vivo at 1 mg/kg [3]: 49%; inhibition in vivo at 3 mg/kg [5]: 0%
1	inactive	C[C@@H](O[C@@H]1[C@@H](c2ccc(F)cc2)CN2C(=O)OC[C@H]12)c1cc(C(F)(F)F)cc(C(F)(F)F)c1	Activity [3]: inactive
1.2		C[C@@H](O[C@@H]1[C@@H](c2ccc(F)cc2)CN(C(=O)OC(C)(C)C)[C@H]1CO)c1cc(C(F)(F)F)cc(C(F)(F)F)c1	
0.33	57 nM	C[C@@H](O[C@@H]1[C@@H](c2ccc(F)cc2)CN2C(=O)OC[C@@H]12)c1cc(C(F)(F)F)cc(C(F)(F)F)c1	Activity [3]: inactive
